Screening data as filed in PubChem BioAssay.
This is a sample that favours compounds with a hit; in the whole collection about 1.9% have one here.
PHOSPHO1 block = inhibitors of human PHOSPHO1 phosphatase. Q8TCT1. recombinant PHOSPHO1, absorbance phosphatase assay. inhibition, % at 13.3 µM. hit rate 1.1% among 290,000; in the data active = inhibition above about 60%
proCasp3 act = procaspase-3 (human) activation. hit rate 0.11% among 330,000. activation, % at 8.5 µM. AID 463141. P42574. recombinant procaspase-3 D3A, Ac-DEVD-pNA absorbance 405 nm;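 active = activation above the mean of all tested compounds plus 3 SD, cut at about 21% in these data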;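 note: 0% = DMSO alone and 100% = DMSO wells spiked with extra 5 µM PC-3 D3A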
Target sequence (P42574 whole entry D9A/D28A/D175A): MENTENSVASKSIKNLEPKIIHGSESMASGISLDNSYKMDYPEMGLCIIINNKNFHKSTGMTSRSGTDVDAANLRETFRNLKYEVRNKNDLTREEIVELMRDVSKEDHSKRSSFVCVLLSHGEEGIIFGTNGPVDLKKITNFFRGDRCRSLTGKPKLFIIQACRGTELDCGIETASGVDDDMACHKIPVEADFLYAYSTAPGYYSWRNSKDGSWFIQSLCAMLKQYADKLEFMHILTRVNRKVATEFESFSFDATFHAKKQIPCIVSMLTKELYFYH
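Test system: Procaspase-3 D3A mutant, all three cleavage aspartates alanine | Dosing: Single dose, 8.5 µM nominal compound, 0.8% DMSO | Schedule: 1 h preincubation, 2 h reaction | Technique: 405 nm absorbance of p-nitroaniline, reads at 0 and 120 min | Repeats: One well per compound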
IDE cell activ = boosts human insulin-degrading enzyme activity in HEK cells. P14735. FAbeta-B cleavage, fluorescence polarization; 0% vehicle, 100% cell-free pure enzyme wells. activation, % at 5.96 µM. hit rate 0.073% among 340,000;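 active = activation above the mean of all tested compounds plus 3 SD, set per screening campaign, cut at about 17% in these data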
proCasp7 act = counter-screen: procaspase-7 (human) activation | P55210 | recombinant procaspase-7, Ac-DEVD-pNA absorbance 405 nm; D23A/D198A/D206A triple mutant, cannot self-cleave; scale: DMSO 0, 5 µM enzyme 100 | AID 463210 | activation, % at 8.5 µM | hit rate 0.093% among 330,000;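 active = percent activation above the screen-wide mean plus 3 SD, cut at about 25% in these data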
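Assay system: Uncleavable procaspase-7 mutant enzyme | Input: 2 µM procaspase-7 mutant as dispensed | Timing: 1 h compound preincubation, 2 h substrate cleavage, 25 °C | Repeats: One well per compound | Control set: DMSO wells as 0%, DMSO with 5 µM added PC-7 as 100% | Technique: Epi-absorbance of released pNA at 405 nm, two timepoints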
UBC13 polyUb = inhibitors of human UBC13 polyubiquitin chain formation; TR-FRET; inhibition, % at 20 µM; hit rate 0.47% among 330,000; in the data active = inhibition above about 45%, passing the limit was not always enough
Target sequence (P61088 whole entry, looked up): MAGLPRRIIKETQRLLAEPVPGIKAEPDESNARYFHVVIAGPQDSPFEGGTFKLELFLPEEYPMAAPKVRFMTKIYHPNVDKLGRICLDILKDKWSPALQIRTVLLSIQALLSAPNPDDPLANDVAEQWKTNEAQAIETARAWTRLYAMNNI
IDE cell inh = inhibits human insulin-degrading enzyme in HEK cells. P14735. FAbetaB cleavage, fluorescence polarization. inhibition, % at 5.59 µM. hit rate 0.41% among 320,000. AID 434962;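 active = percent inhibition above the average of all tested compounds plus 3 SD, set per screening campaign, cut at about 16% in these data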;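 note: IDE supplied by intact live HEK cells; FP after avidin binding of uncleaved biotin substrate so inhibition keeps polarization high; 0% = DMSO wells and 100% = 60 µM reference IDE inhibitor Ii1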
Numbers without * were called inactive; ? = inconclusive; nt = no result given.

SMILES	PHOSPHO1 block	proCasp3 act	IDE cell activ	proCasp7 act	UBC13 polyUb	IDE cell inh
CCCC(c1nnnn1CCOC)N(Cc1cc2cc(C)c(C)cc2[nH]c1=O)CC1CCCO1 (stereo unspecified)	4	-6	4	-18	-4	5
CCN(CC)CCCNC(=O)c1cc(Nc2ccc(OC)cc2)nc2ccccc12	11	1	-3	7	1	2
COc1ccc(OC)c(/C=N/NC(=O)c2cc3c(OC)cc(OC)cc3[nH]2)c1	-23	3	2	23	3	6
CCN(CC(=O)NCCc1ccc(S(N)(=O)=O)cc1)Cc1ccccc1	4	-6	1	3	1	2
CCOc1ccc(N2C(=O)CS/C2=C(\C(Cl)=C(Cl)Cl)[N+](=O)[O-])cc1	86*	-4	6	-17	-34	-4
Nc1c(/C=C2/C=CC(=O)C(O)=C2)c(=O)nc2sc(CC(=O)N3CCCC3)nn12	40	5	-12	3	-46	3
COc1ccc(C2=NOC(C(=O)NCc3ccccn3)C2)cc1 (stereo unspecified)	3	4	3	7	8	7
Cc1ccc(S(=O)(=O)NNC(=O)C(O)(c2ccccc2)c2ccccc2)cc1	-1	4	2	4	4	10
CC1(C)Cc2c(sc3[nH]c(=S)n(Cc4ccccc4)c(=O)c23)CO1	76*	-1	-1	-27	39	-1
Clc1ccc2ccc3cccnc3c2n1	61*	nt	3	nt	6	nt
Cc1ccc(NC(=O)CSc2ccc(-c3cccnc3)nn2)c(C)c1	73*	4	2	-1	-2	4
Cc1nc(-c2cccc(NC(=O)COc3ccc(Cl)cc3)c2)cs1	66*	nt	5	nt	-1	nt
COC(=O)c1[nH]c2ccccc2c1NC(=O)CN1CCCCCC1	65*	9	3	6	-7	-5
Cc1ccc(S(=O)(=O)N(C)c2ccc(OCC(=O)Nc3ccc(C(=O)N(C)C)cc3)cc2)cc1C	nt	7	0	10	4	-4
Cc1cc(C)c(S(=O)(=O)N2CCN(S(=O)(=O)N3CCOCC3)CC2)c(C)c1	19	7	4	2	0	2
CCOC(=O)/C(=N\Nc1ccc(OC)cc1)c1csc(Nc2ccccc2)n1	90*	-4	3	0	-11	-1
Clc1ccc(CNc2ccc(CNc3ncn[nH]3)cc2)c(Cl)c1	20	-5	-4	-3	4	-5
CC(C)c1ccc2[nH]c(O)c(N=NC(=O)c3cccc(S(=O)(=O)Nc4ccccc4Cl)c3)c2c1	7	-1	4	12	-28	4
CCOc1ccccc1NC(=O)C1=C(C)NC(=O)NC1c1cccc(OC)c1OC (stereo unspecified)	62*	4	-4	9	2	4
COc1ccc(CNC(=O)c2cccc(NC(=O)CC3SC(N4CCCCC4)=NC3=O)c2)cc1 (stereo unspecified)	nt	2	0	4	-2	8
CC1CN(CC(=O)Nc2nc3ccccc3s2)CC(C)O1 (stereo unspecified)	-200	-9	3	-3	1	5
Cc1cc(C)c2c(N)c(C(=O)NC3CCCC3)sc2n1	-32	-1	-1	-9	4	4
CN(C)c1ccc(NC(=O)COC(=O)CCC(=O)c2ccc(F)cc2)cc1	100*	2	7	-5	6	-2
Cc1cccc(/C=N/NC(=O)c2ccc(NC(=O)c3ccccc3Cl)cc2)n1	31	0	2	8	-4	2
CCN(CC)S(=O)(=O)c1cccc(-c2n[nH]c(=S)n2/N=C/c2ccc(OC(F)F)cc2)c1	-8	-2	2	-10	-12	-2
SMILES	PHOSPHO1 block	proCasp3 act	IDE cell activ	proCasp7 act	UBC13 polyUb	IDE cell inh
O=C(NC(=S)Nc1ccccc1Cl)c1csnn1	65*	-2	-5	-9	2	1
Cc1cc(C)c2sc(N(CCCN(C)C)C(=O)c3ccc(S(=O)(=O)N4CCCc5ccccc54)cc3)nc2c1	nt	10	6	5	62*	-1
c1ccc(-n2nnc3c(N4CCOCC4)ncnc32)cc1	68*	-10	2	-7	2	2
COc1ccc(CNC(=O)c2cc(S(=O)(=O)N3CCCCC3)ccc2N2CCOCC2)cc1OC	nt	nt	2	nt	nt	nt
COc1cccc(NC(=O)C2CCCCC2)c1	2	3	10	-5	0	3
O=C(CSc1nc2cc(S(=O)(=O)N3CCOCC3)ccc2o1)NC1CCCc2ccccc21 (stereo unspecified)	76*	-6	-2	-3	-4	4
CCOC(=O)c1[nH]c2ccc(Br)cc2c1NC(=O)CCN1CCN(C(=O)OCC)CC1	65*	-7	0	-9	-5	3
Cc1ccc(-n2c(Cn3nc(C(F)(F)F)cc3C)n[nH]c2=S)cc1	81*	-6	-5	-2	-18	-3
OCCC1CN(Cc2nc(-c3ccccc3)cs2)CCN1C1CCCC1 (stereo unspecified)	64*	-8	8	1	23	-2
CCc1ccc(CNC(=O)Cc2ccc(NC(=O)C3=C(C)OCCS3)cc2)cc1	65*	3	2	3	-12	4
COc1ccc2c(c1)[nH]c1c(N3CCSCC3)ncnc12	25	1	-8	-2	-3	14
O=C(O)CCSCC(=O)c1ccc2c(c1)OCCO2	78*	2	5	-6	-2	2
Oc1ccc2ccccc2c1CNc1cnc2ccccc2c1	106*	-13	-4	-24	26	-1
CCCCN=Cc1c(C)[nH]n(-c2ccccc2)c1=S	68*	-24	-2	-41	-15	-2
COC(=O)c1ccc(N2CCN(C)CC2)c(NC(=O)c2ccc(-c3ccc(Cl)cc3)o2)c1	18	-4	2	16	?	1
COc1ccc(N2CC(C(=O)NCCCN3CCOCC3)CC2=O)cc1 (stereo unspecified)	60*	8	4	3	-3	4
N#Cc1ccc(S(=O)(=O)NCC(=O)OCC(=O)N2CCCC2=O)cc1	nt	-1	3	3	-7	-8
CC1Cc2cc(S(=O)(=O)N3CCN(c4ccc(Cl)cc4)CC3)ccc2N1C(=O)C1CC1 (stereo unspecified)	18	9	0	3	-2	6
CC(=O)Nc1ccc(C(=S)NCc2ccco2)cc1	94*	2	-2	3	6	2
CC(=O)c1ccc(NC(=O)C(C)OC(=O)C2CCN(c3ccc(C(F)(F)F)cn3)CC2)cc1 (stereo unspecified)	nt	-6	-4	-7	0	-10
O=C1OCCC1Sc1nc2cc(Cl)ccc2n1Cc1ccccc1 (stereo unspecified)	89*	2	-2	1	8	1
Cc1cc(C)n(CCC(=O)Nc2ccc3c(c2)OCCO3)n1	22	-8	3	4	-4	4
CCC(=O)N(c1nnc(SCC(=O)c2ccc[nH]2)s1)C1CC1	nt	0	0	2	-10	7
C=CCN1C(=O)c2cccc3c(Br)ccc(c23)C1=O	-23	-4	2	6	-5	2
